Bioassay records (PubChem)
KCNQ1 block: blocks the human KCNQ1 potassium channel. B-score at 10 µM. 1.3% of 310,000 active. CHO-K1 KCNQ1, FluxOR thallium flux fluorescence; stronger effect = higher value;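 active = compounds whose thallium flux B-score, printed positive for inhibition, exceeds three library SD while starting fluorescence stays within three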;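 also: channel opened by potassium depolarization with thallium stimulus after 20 min compound exposure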
KCNK3 block: human KCNK3 channel inhibition, primary screen | B-score at 10 µM | CHO-KCNK3 thallium flux, FluxOR fluorescence; stronger effect = lower value | 0.84% of 340,000 active | AID 602410;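 active = B-score under library mean minus 4 SD, starting fluorescence ratio at most library mean plus 5 SD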;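 also: more negative B-score means stronger inhibition of thallium flux through KCNK3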
KCNK9 block: human KCNK9 channel inhibition; B-score at 10 µM; Q9NPC2; 1.2% of 310,000 active; HEK293 KCNK9, FluxOR thallium flux fluorescence; stronger effect = lower value;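 active = ratio B-score over 3 SD below the library mean, with starting fluorescence within 5 SD of its mean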;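 also: negative B-score means less thallium flux so channel inhibition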
Kir21 block: blocks the mouse Kir2.1 inward-rectifier potassium channel; P35561; HEK293-Kir2.1, FluxOR thallium flux fluorescence; stronger effect = lower value; B-score at 10 µM; 0.85% of 310,000 active; AID 1672;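 active = fluorescence ratio B-score at or below minus 3 SD of library scores, with starting-brightness B-score within 2 SD, cut at about -4.2 in these data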;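 also: channel flux triggered by added potassium and thallium sulfate stimulus; B-score of peak minus minimum fluorescence over baseline after thallium stimulus; more negative B-score means stronger Kir2.1 block with less thallium influx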
Target sequence (P35561 whole entry, looked up): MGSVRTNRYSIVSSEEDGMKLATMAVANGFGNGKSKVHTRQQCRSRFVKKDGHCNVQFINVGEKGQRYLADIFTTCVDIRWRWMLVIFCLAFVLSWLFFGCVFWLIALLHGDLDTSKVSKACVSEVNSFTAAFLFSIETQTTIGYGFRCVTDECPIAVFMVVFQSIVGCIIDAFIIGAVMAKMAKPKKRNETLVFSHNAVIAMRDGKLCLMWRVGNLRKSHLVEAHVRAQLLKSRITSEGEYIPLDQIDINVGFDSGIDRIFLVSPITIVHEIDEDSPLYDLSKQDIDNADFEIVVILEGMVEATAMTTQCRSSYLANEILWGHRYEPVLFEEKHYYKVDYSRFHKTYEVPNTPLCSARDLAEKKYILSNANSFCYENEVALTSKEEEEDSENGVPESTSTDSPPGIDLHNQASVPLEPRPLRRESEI
KCNQ1 pot: potentiates or activates the human KCNQ1 potassium channel. CHO-K1 KCNQ1, thallium flux FluxOR fluorescence; stronger effect = higher value. 0.35% of 310,000 active. B-score at 10 µM;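 active = fluorescence ratio B-score, a plate-corrected score, at least three library SD, with initial intensity B-score within 5 SD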
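System: CHO-K1 cells stably expressing KCNQ1 / Medium: assay buffer for compound exposure, DMSO matched across wells / Reagent: thallium- and potassium-containing depolarizing buffer / Compound: one concentration, matched DMSO / Incubation: 20 min compound pretreatment at room temperature / Measured by: kinetic FluxOR fluorescence, 10 s baseline plus 110 s post-stimulus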
hERG rescue: compounds protecting human hERG from proarrhythmic drug block; Q12809; activation (rescue from dofetilide block), less the hit threshold, % at 10 µM; 0.51% of 310,000 active; AID 1511; CHO-hERG, FluxOR thallium flux, dofetilide IC70 present;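 active = activation above the mean of controls blocked by dofetilide plus 5 SD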;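 also: thallium influx through hERG after potassium depolarization seen as dye fluorescence rise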
KCNK9 inh conf: human KCNK9 inhibitor confirmation. shares compounds with KCNK9 block. HEK293 KCNK9 cells, FluxOR thallium flux fluorescence. inhibition, % at 10 µM. 43% of 4,900 active;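 active = thallium signal inhibited by more than 5 SD of the compound-free buffer control wells, on both duplicate plates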
Kir21 sel: mouse Kir2.1 off-target activity of KCNK9 modulators; shares compounds with KCNK9 block; 4% of 4,900 active; Kir2.1 cells, FluxOR thallium flux fluorescence; inhibition, % at 10 µM;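 active = thallium signal drop more than 5 SD beyond the mean of the no-compound control wells, seen in both duplicate plates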;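 also: signal is fluorescence rise after thallium addition divided by baseline fluorescence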
HEK293 Tl ctr: second counter-screen for KCNK9 modulators: effect in non-induced cells; inhibition, % at 10 µM; shares compounds with KCNK9 block; 40% of 4,900 active; non-induced KCNK9-HEK293, FluxOR thallium flux;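 active = thallium signal drop beyond 5 SD of the untreated control mean, on both duplicate plates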
Hits are given with their value. Sampled rows, rich in hits. Any-hit rate of the full collection: about 3.8%.

CC(=O)Nc1ccc(S(=O)(=O)Nc2ccccc2C(=O)N2CCCCC2)cc1 was read as KCNQ1 block inactive, KCNK3 block inactive, KCNK9 block inactive, Kir21 block inactive, KCNQ1 pot inactive and hERG rescue inactive.
`CCCCCCCC[n+]1cccc2c3ccccc3ccc21` gave KCNQ1 block 9, KCNK3 block inactive, KCNK9 block -14, Kir21 block -11, KCNQ1 pot inactive, hERG rescue inactive, KCNK9 inh conf 62%, Kir21 sel 86% and HEK293 Tl ctr inactive.
Screening O=C(Nc1ccc([N+](=O)[O-])cc1Cl)c1cc(Cl)ccc1O returned KCNK3 block inactive.
O=C(Nc1ccncc1)C1(c2ccccc2)CCCC1 was read as KCNQ1 block inactive, KCNK3 block inactive, KCNK9 block inactive, Kir21 block inactive, KCNQ1 pot inactive and hERG rescue inactive.
`CCN(CC)S(=O)(=O)c1ccc(N2CCOCC2)c(NC(=O)c2cc3ccccc3oc2=O)c1` gave KCNQ1 block inactive, KCNK3 block inactive, KCNK9 block -12, Kir21 block inactive, KCNQ1 pot inactive, hERG rescue inactive, KCNK9 inh conf 55%, Kir21 sel inactive and HEK293 Tl ctr inactive.
`O=C(C1CCCN(S(=O)(=O)c2cccc3cccnc23)C1)N1CCc2ccccc21` (stereo not drawn) gave KCNQ1 block inactive, KCNK3 block inactive, KCNK9 block inactive, Kir21 block inactive, KCNQ1 pot inactive, hERG rescue inactive, KCNK9 inh conf inactive, Kir21 sel inactive and HEK293 Tl ctr inactive.
Screening O=C(NCCSc1ccccc1)c1ccc(CN2CCOCC2)cc1 returned KCNQ1 block inactive, KCNK3 block inactive, KCNK9 block inactive, Kir21 block inactive, KCNQ1 pot inactive and hERG rescue inactive.
For COc1cc(SC)ccc1C(=O)OCC(=O)N1CCN(C(C)=O)CC1 the results were KCNQ1 block inactive, KCNK3 block inactive, KCNK9 block inactive, Kir21 block inactive, KCNQ1 pot inactive and hERG rescue inactive.
`COc1c(CC=C(C)C)cc(C2CC(=O)c3c(O)cc(O)cc3O2)c(CC=C(C)C)c1O` (stereo not drawn) gave KCNQ1 block inactive, KCNK9 block -11, Kir21 block inactive, KCNQ1 pot inactive, hERG rescue inactive, KCNK9 inh conf 67%, Kir21 sel inactive and HEK293 Tl ctr 50%.
OC(c1ccccc1)c1nc2ccccc2[nH]1 (stereo not drawn) was read as KCNQ1 block inactive, KCNK3 block inactive, KCNK9 block inactive, Kir21 block inactive, KCNQ1 pot inactive and hERG rescue inactive.
`Clc1cccc(CSc2nccn2-c2ccccc2)c1` gave KCNQ1 block inactive, KCNK3 block inactive, KCNK9 block inactive, Kir21 block -7.8, KCNQ1 pot inactive, hERG rescue inactive, KCNK9 inh conf inactive, Kir21 sel inactive and HEK293 Tl ctr inactive.
Screening CC(Oc1ccc2c3c(c(=O)oc2c1)CCC3)C(=O)NCCCn1ccnc1 (stereo not drawn) returned KCNQ1 block inactive, KCNK3 block inactive, KCNK9 block inactive, Kir21 block inactive, KCNQ1 pot inactive and hERG rescue inactive.
Screening Cn1c(CN2CCCC(C(=O)c3ccc4c(c3)OCO4)C2)nc2ccccc21 (stereo not drawn) returned KCNQ1 block inactive, KCNK3 block inactive, KCNK9 block inactive, Kir21 block inactive, KCNQ1 pot inactive, hERG rescue inactive, KCNK9 inh conf inactive, Kir21 sel inactive and HEK293 Tl ctr inactive.
CCn1c(SCC(=O)N/N=C/C(C)=C\c2ccco2)nnc1-c1ccccc1 was read as KCNQ1 block inactive, KCNK3 block inactive, KCNK9 block inactive, Kir21 block inactive, KCNQ1 pot inactive, hERG rescue inactive, KCNK9 inh conf inactive, Kir21 sel inactive and HEK293 Tl ctr inactive.
Screening CC(C)C[C@@H](CNCC(=O)[C@H](CC(C)C)NC(=O)c1[nH]cnc1C(=O)N[C@H](CN)CC(C)C)NC(=O)c1nc[nH]c1C(=O)N[C@@H](Cc1ccccc1)C(=O)O returned KCNK3 block inactive.
`CC12CC3(C)CC(C)(C1)CC(C(=O)NC(=S)NC(C)(C)C)(C2)C3` gave KCNQ1 block inactive, KCNK3 block inactive, KCNK9 block inactive, Kir21 block inactive, KCNQ1 pot inactive, hERG rescue inactive, KCNK9 inh conf inactive, Kir21 sel inactive and HEK293 Tl ctr inactive.
O=C(CN1C(=O)COc2ccccc21)NCCCN1CCCCC1 was read as KCNQ1 block inactive, KCNK3 block inactive, KCNK9 block inactive, Kir21 block inactive, KCNQ1 pot inactive and hERG rescue inactive.
Screening Cc1ccc(-c2nc(CSc3nc4ccccc4c(=O)n3C)cs2)cc1 returned KCNQ1 block inactive, KCNK3 block inactive, KCNK9 block inactive, Kir21 block inactive, KCNQ1 pot inactive and hERG rescue inactive.
CCCCOc1cccc(C(=O)N(Cc2ccccc2)C2CCS(=O)(=O)C2)c1 (stereo not drawn) was read as KCNQ1 block inactive, KCNK3 block inactive, KCNK9 block inactive, Kir21 block inactive, KCNQ1 pot inactive and hERG rescue inactive.
For O=C(c1ccccc1F)c1cc2c(cc1[N+](=O)[O-])OCCO2 the results were KCNQ1 block inactive, KCNK3 block inactive, KCNK9 block inactive, Kir21 block inactive, KCNQ1 pot inactive and hERG rescue inactive.
Screening O=c1c2c(c(-c3ccccc3)nn1Cc1ccccc1)CCCC2 returned KCNQ1 block inactive, KCNK3 block inactive, KCNK9 block inactive, Kir21 block inactive, KCNQ1 pot inactive, hERG rescue inactive, KCNK9 inh conf inactive, Kir21 sel inactive and HEK293 Tl ctr 27.5%.
COc1c(C)cc(C(=O)C2CCCN(C(=O)c3cc(C)n(C)n3)C2)cc1C (stereo not drawn) was read as KCNQ1 block inactive, KCNK3 block inactive, KCNK9 block inactive, Kir21 block inactive, KCNQ1 pot inactive and hERG rescue inactive.
For COc1ccc(S(=O)(=O)N2CCCCC2)cc1NC(=O)c1ccc(N2CCCC2=O)cc1 the results were KCNK3 block inactive.
For Cc1cc(N2CCCCC2)n2ncc(-c3ccc(Cl)cc3)c2n1 the results were KCNQ1 block inactive, KCNK3 block inactive, KCNK9 block -11, Kir21 block inactive, KCNQ1 pot inactive, hERG rescue inactive, KCNK9 inh conf 54%, Kir21 sel inactive and HEK293 Tl ctr 36%.
CCCC[C@@H]1CCCO[C@@](C(=O)NCc2ccc(C)o2)(C(F)(F)F)C1 was read as KCNQ1 block inactive, KCNK3 block inactive, KCNK9 block inactive, Kir21 block inactive, KCNQ1 pot inactive, hERG rescue inactive, KCNK9 inh conf inactive, Kir21 sel inactive and HEK293 Tl ctr inactive.
c1ccc(CCN(Cc2ccccc2)Cc2nc(C3CC3)no2)cc1 was read as KCNQ1 block inactive, KCNK3 block inactive, KCNK9 block -9.6, Kir21 block inactive, KCNQ1 pot inactive, hERG rescue inactive, KCNK9 inh conf inactive, Kir21 sel inactive and HEK293 Tl ctr 38%.
